The results in this text go back to ChEMBL document CHEMBL1135746, “Structure-activity relationships of the antimalarial agent artemisinin. 7. Direct modification of (+)-artemisinin and in vivo antimalarial screening of new, potential preclinical antimalarial candidates” (J Med Chem, 2002).

Test [1] relates to Plasmodium berghei. The experiment in a line: Antimalarial activity in Plasmodium berghei infected mice (Mus musculus) at 8 mg/kg/day subcutaneous dose. It is filed as functional. The essentials:
(§1)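 CD-1 mice (16-18 g), quarantined 2 weeks, then infected with P. berghei (Thompson test). Treatment was given on days 3-5 postinfection. Subcutaneous dosing was a single injection; oral dosing was by gavage of a peanut-oil suspension. Groups of 5 mice were used. Survival was scored out of 5 and parasitemia was followed up to 60 days postinfection.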

The test system of test [2] is Plasmodium berghei. The experiment in a line: Antimalarial activity in Plasmodium berghei infected mice (Mus musculus) at 32 mg/kg/day peroral dose. It is filed as functional. The note with it: route oral. The essentials: as §1
For test [3], the system named is Plasmodium berghei. The experiment in a line: Antimalarial activity in Plasmodium berghei infected mice (Mus musculus) after 128 mg/kg/day subcutaneous dose. In kind it is functional. A digest of the protocol: as §1
In test [4] the test system is Plasmodium berghei. The experiment in a line: Antimalarial activity in Plasmodium berghei infected mice (Mus musculus) at 8 mg/kg/day peroral dose. In kind it is functional. The note with it: route oral. A digest of the protocol:
as §1

Test [5] relates to Plasmodium berghei. The experiment in a line: Antimalarial activity in Plasmodium berghei infected mice (Mus musculus) at 32 mg/kg/day subcutaneous dose. It is filed as functional. A digest of the protocol: as §1
Test [6] relates to Plasmodium berghei. The experiment in a line: Effective dose ED50 against Plasmodium berghei N in mice (Mus musculus) malaria model after subcutaneous administration. It is filed as functional. The following applies: for ED50: Plasmodium berghei, sc, read-out: ED50.
The subject of test [7] is Plasmodium yoelii. The experiment in a line: Effective dose ED90 against Plasmodium yoelii sspNS on subcutaneous dose. In kind it is functional. The following applies: sc.
The subject of test [8] is Plasmodium falciparum. The experiment in a line: Inhibitory activity against Plasmodium falciparum NF54. In kind it is functional, organism-based.
For test [9], the system named is Plasmodium falciparum. The experiment in a line: Inhibitory activity against Plasmodium falciparum D6. It is filed as functional, organism-based. A digest of the protocol:
(§2)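 Parasitized human red blood cells were used in short-term microtitre cultures. Compounds were dissolved in DMSO and diluted 400-fold in culture medium with plasma, giving a starting concentration of at least 12 500 ng/mL. Activity was measured as inhibition of parasite uptake of a radiolabelled nucleic acid precursor.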

In test [10] the test system is Plasmodium falciparum. The experiment in a line: Inhibitory activity against Plasmodium falciparum W2. In kind it is functional, organism-based. A digest of the protocol: as §2
The subject of test [11] is Plasmodium yoelii. The experiment in a line: Effective subcutaneous dose ED50 against Plasmodium yoelii sspNS. It is filed as functional. The note with it: sc.
Test [12] relates to Plasmodium berghei. The experiment in a line: Effective dose ED90 against Plasmodium berghei N in mice (Mus musculus) malaria model after subcutaneous administration. It is filed as functional.
In test [13] the test system is Plasmodium falciparum. The experiment in a line: Inhibitory activity against Plasmodium falciparum K1. It is filed as functional, organism-based.
Test [14] concerns Plasmodium berghei. The experiment in a line: Effective dose ED50 against Plasmodium berghei N in mice (Mus musculus) malaria model after peroral administration. The note with it: Plasmodium berghei, po; read-out: ED50. It is filed as functional.
The test system of test [15] is Plasmodium berghei. The experiment in a line: Effective dose ED90 against Plasmodium berghei N in mice (Mus musculus) malaria model after peroral administration. It is filed as functional. The following applies: po.
Test [16] deals with Plasmodium berghei. The experiment in a line: Effective dose ED90 against Plasmodium berghei N in mice (Mus musculus) malaria model after oral administration. It is filed as functional.
Test [17] concerns Plasmodium yoelii. The experiment in a line: Effective subcutaneous dose ED90 against Plasmodium yoelii NS. In kind it is functional.
Test [18] relates to Plasmodium berghei. The experiment in a line: Antimalarial activity in Plasmodium berghei infected mice (Mus musculus) at 128 mg/kg/day peroral dose. It is filed as functional. The note with it: route oral. The essentials: as §1
In test [19] the test system is Plasmodium yoelii. The experiment in a line: Effective subcutaneous dose ED90 against Plasmodium yoelii sspNS. It is filed as functional.
For test [20], the system named is Plasmodium berghei. The experiment in a line: Antimalarial activity against Plasmodium berghei infected mice (Mus musculus) at 32 mg/kg/day subcutaneous dose. In kind it is functional. A digest of the protocol:
as §1

[21] abbreviates: Plasmodium berghei, sc, read-out: ED90.

≈ marks a conversion by molar mass, not a printed value. Where “and” joins values, the source holds several entries; their conditions need not be identical. Equal values may be shown once.

In the case of `CCCC[C@H]1CO[C@@H]2O[C@]3(C)CC[C@H]4[C@H](C)CC[C@@H]1[C@@]24OO3`, the Activity in the test on Plasmodium berghei [1] is given as 5; in the test with Plasmodium berghei [2], 2; in the test on Plasmodium berghei [3], 5; in the test on Plasmodium berghei [4], 0; in the test on Plasmodium berghei [5] it was 5.

With `C[C@@H]1CC[C@H]2[C@@H](CCCc3ccc(C(F)(F)F)cc3)CO[C@@H]3OC4(C)CC[C@@H]1[C@]32OO4` (single isomer, unassigned), the ED50 (usually the dose at which the effect has come halfway, by size or by number of responders) in the test with Plasmodium berghei [6] was 0.44 mg/kg; in the test with Plasmodium yoelii [11], 0.67 mg/kg. In addition, the ED90 with Plasmodium yoelii [7] is 1.25 mg/kg; in the test on Plasmodium berghei [12] it was 0.8 mg/kg and 2.1 mg/kg. Also, the IC50 (as a rule, the concentration that gives 50% inhibition) stood at 0.102 µg/mL (≈ 0.23 µM) in the test on Plasmodium falciparum [8], 0.0281 µg/mL (≈ 0.0639 µM) in the test with Plasmodium falciparum [9], 0.058 µg/mL (≈ 0.132 µM) in the test with Plasmodium falciparum [10] and 0.0395 µg/mL (≈ 0.0898 µM) in the test with Plasmodium falciparum [13].

Take `C[C@@H]1CC[C@H]2[C@@H](CCCc3cccc(C(F)(F)F)c3)CO[C@@H]3OC4(C)CC[C@@H]1[C@]32OO4` (single isomer, unassigned): the ED50 in the test with Plasmodium berghei [14] turned out to be 1.25 mg/kg; with Plasmodium berghei [6], 0.4 mg/kg; in the test on Plasmodium yoelii [11] it was 0.6 mg/kg. Also, the ED90 was determined as 4.4 mg/kg in the test on Plasmodium berghei [15], 1 mg/kg with Plasmodium yoelii [7] and 0.75 mg/kg in the test on Plasmodium berghei [12] (setting [21]). The IC50 was determined as 0.0356 µg/mL (≈ 0.0808 µM) with Plasmodium falciparum [8], 0.00848 µg/mL (≈ 0.0193 µM) in the test on Plasmodium falciparum [9], 0.0303 µg/mL (≈ 0.0688 µM) in the test on Plasmodium falciparum [10] and 0.012 µg/mL (≈ 0.0272 µM) in the test on Plasmodium falciparum [13].

As to `C[C@@H]1CC[C@H]2[C@@H](CCCc3ccccc3)CO[C@@H]3OC4(C)CC[C@@H]1[C@]32OO4` (single isomer, unassigned), the results for the ED90 in the test with Plasmodium berghei [6], in the test with Plasmodium berghei [16] and in the test on Plasmodium yoelii [17] were 1, 3.4 and 0.9, respectively. Also, the Activity in the test on Plasmodium berghei [18] was 5; in the test with Plasmodium berghei [1], 0; in the test with Plasmodium berghei [2], 4; with Plasmodium berghei [3] it was 5; in the test with Plasmodium berghei [4], 0; with Plasmodium berghei [5], 5. Besides, the half-maximal inhibitory concentration (IC50) with Plasmodium falciparum [9] was determined as 0.0009 µg/mL (≈ 0.00242 µM).

For the compound `C[C@@H]1CC[C@H]2[C@@H](CCCc3ccc(Cl)cc3)CO[C@@H]3OC4(C)CC[C@@H]1[C@]32OO4` (single isomer, unassigned), the ED90 with Plasmodium yoelii [19] was determined as 1. In addition, the Activity with Plasmodium berghei [18], in the test on Plasmodium berghei [3] and in the test on Plasmodium berghei [5] was 5 throughout. Moreover, the values for the IC50 in the test on Plasmodium falciparum [9] and in the test on Plasmodium falciparum [10] were 0.0019 µg/mL (≈ 0.00467 µM) and 0.0026 µg/mL (≈ 0.00639 µM), respectively. Also, the Survival dose in the test on Plasmodium berghei [20] came out at 5.

For the compound `COc1ccc(CCC[C@H]2CO[C@@H]3OC4(C)CC[C@H]5[C@H](C)CC[C@@H]2[C@@]35OO4)cc1` (single isomer, unassigned), the Activity in the test with Plasmodium berghei [18] was 5; in the test with Plasmodium berghei [1], 0; in the test on Plasmodium berghei [2], 5; with Plasmodium berghei [3], 5; in the test with Plasmodium berghei [4] it was 0; with Plasmodium berghei [5] it was 5.

Regarding `C[C@@H]1CC[C@H]2[C@@H](CCCc3cccc(Cl)c3)CO[C@@H]3OC4(C)CC[C@@H]1[C@]32OO4` (single isomer, unassigned), the ED50 in the test on Plasmodium berghei [14] came to 2 mg/kg; in the test on Plasmodium berghei [6] it was 0.5 mg/kg; in the test on Plasmodium yoelii [11], 0.6 mg/kg. Further, the ED90 in the test on Plasmodium berghei [15] stood at 8.3 mg/kg; in the test with Plasmodium yoelii [7] it was 1 mg/kg; in the test on Plasmodium berghei [12] (setting [21]), 0.9 mg/kg. For the same compound, the IC50 worked out at 0.0183 µg/mL (≈ 0.0449 µM) in the test with Plasmodium falciparum [8], 0.00755 µg/mL (≈ 0.0186 µM) in the test with Plasmodium falciparum [9], 0.0216 µg/mL (≈ 0.0531 µM) in the test on Plasmodium falciparum [10] and 0.0101 µg/mL (≈ 0.0247 µM) in the test with Plasmodium falciparum [13].

Regarding `C[C@@H]1CC[C@H]2[C@@H](CCCc3cccc(F)c3)CO[C@@H]3OC4(C)CC[C@@H]1[C@]32OO4` (single isomer, unassigned), the ED50 came to 0.9 mg/kg in the test with Plasmodium berghei [14], 0.46 mg/kg with Plasmodium berghei [6] and 0.58 mg/kg in the test on Plasmodium yoelii [11]. Also, the ED90 was 3.4 mg/kg in the test on Plasmodium berghei [15], 1 mg/kg in the test with Plasmodium yoelii [7] and 0.85 mg/kg with Plasmodium berghei [12] (setting [21]). Moreover, the IC50 was found to be 0.0418 µg/mL (≈ 0.107 µM) in the test on Plasmodium falciparum [8], 0.00828 µg/mL (≈ 0.0212 µM) in the test on Plasmodium falciparum [9], 0.0268 µg/mL (≈ 0.0687 µM) with Plasmodium falciparum [10] and 0.0116 µg/mL (≈ 0.0296 µM) with Plasmodium falciparum [13].
